Here are results for seven molecules from ChEMBL document CHEMBL1152548, “Structural and biological evaluation of some loloatin C analogues” (Bioorg Med Chem, 2009).

The structures appear in SMILES notation. ≈ marks a conversion by molar mass, not a printed value. Where only a bound is given, the exact number is not on record here.

In one series the test system is Pseudomonas aeruginosa. Nature of the series: Antibacterial activity against Pseudomonas aeruginosa ATCC 27853 after 24 to 96 hrs by twofold serial dilution method. The class given is functional. A digest of the protocol: (§1)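 Strains kept at -70 °C, grown at 30 °C on blood agar and suspended in physiological saline to OD 0.1 at 595 nm. The suspension was diluted 10× and 2 µL added to 100 µL nutrient broth with yeast extract. Peptides came from an ethanol stock (4 g/L), were diluted in water and twofold diluted in broth (64 to 1 mg/L). Plates were incubated at 30 °C for 24–96 h. MIC was the lowest concentration inhibiting growth.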

The test system of series [1] is Staphylococcus epidermidis. Kind of series: Antibacterial activity against Staphylococcus epidermidis ATCC 12228 after 24 to 96 hrs by twofold serial dilution method. The class given is functional. A digest of the protocol: as §1
The subject of the next series is Staphylococcus aureus. Nature of the series: Antibacterial activity against Staphylococcus aureus ATCC 29213 after 24 to 96 hrs by twofold serial dilution method. The class given is functional. Summed up: as §1
Another series concerns Escherichia coli. Kind of series: Antibacterial activity against Escherichia coli ATCC 25922 after 24 to 96 hrs by twofold serial dilution method. Format: functional. A digest of the protocol:
as §1

The test system of the next series is Bacillus cereus. Nature of the series: Antibacterial activity against Bacillus cereus ATCC 11778 after 24 to 96 hrs by twofold serial dilution method. Format: functional. A digest of the protocol: as §1
Series [2] is described as follows: Solubility in 30% DMSO. The class given is physicochemical.
The next series concerns Enterococcus faecalis. Kind of series: Antibacterial activity against Enterococcus faecalis ATCC 29212 after 24 to 96 hrs by twofold serial dilution method. The class given is functional. A digest of the protocol: as §1
Series [3] deals with erythrocyte (Homo sapiens). Kind of series: Cytotoxicity against human erythrocytes assessed as induction of hemolysis at 10 uL after 4 hrs.

Regarding `CC(C)C[C@@H]1NC(=O)[C@H](CCCN)NC(=O)[C@H](C(C)C)NC(=O)[C@H](Cc2c[nH]c3ccccc23)NC(=O)[C@H](CC(=O)O)NC(=O)[C@H](CC(N)=O)NC(=O)[C@@H](Cc2ccccc2)NC(=O)[C@H](Cc2c[nH]c3ccccc23)NC(=O)[C@@H]2O[C@H](CNC1=O)[C@@H](OCc1ccccc1)[C@@H]2O`, the MIC (with Pseudomonas aeruginosa; in series [1]; in the series with Staphylococcus aureus; in the series with Escherichia coli; with Bacillus cereus; against Enterococcus faecalis) was above 64 µg/mL in each case. Besides, the solubility entry in series [2] is reported as “Insoluble”. Further, the Activity entry in series [3] is listed as “Non-toxic”.
For the molecule `CC(C)C[C@@H]1NC(=O)[C@H](CCCN)NC(=O)[C@H](C(C)C)NC(=O)[C@H](Cc2c[nH]c3ccccc23)NC(=O)[C@H](CC(=O)O)NC(=O)[C@@H]2O[C@H](CNC(=O)[C@H](Cc3c[nH]c4ccccc34)NC(=O)[C@@H]3CCCN3C(=O)[C@@H](Cc3ccc(O)cc3)NC1=O)[C@@H](OCc1ccccc1)[C@@H]2O`, the MIC (in the series on Pseudomonas aeruginosa; in series [1]; in the series on Staphylococcus aureus; against Escherichia coli; against Bacillus cereus; with Enterococcus faecalis) was above 64 µg/mL throughout. In addition, the Activity entry in series [3] was “Non-toxic”.
`CC(C)C[C@@H]1NC(=O)[C@H](CCCN)NC(=O)[C@H](C(C)C)NC(=O)[C@@H]2O[C@H](CNC(=O)[C@H](CC(N)=O)NC(=O)[C@H](Cc3ccccc3)NC(=O)[C@H](Cc3c[nH]c4ccccc34)NC(=O)[C@@H]3CCCN3C(=O)[C@@H](Cc3ccc(O)cc3)NC1=O)[C@@H](OCc1ccccc1)[C@@H]2O`: the MIC is above 64 µg/mL in the series on Pseudomonas aeruginosa; 32 µg/mL (≈ 24.9 µM) in series [1]; above 64 µg/mL in the series on Staphylococcus aureus; above 64 µg/mL against Escherichia coli; 64 µg/mL (≈ 49.9 µM) with Bacillus cereus; above 64 µg/mL in the series with Enterococcus faecalis. Also, in series [2], the solubility entry is “Insoluble”. In addition, the Activity result in series [3] was “Toxic”.
In the case of `CC(C)C[C@@H]1NC(=O)[C@H](CCCN)NC(=O)[C@H](C(C)C)NC(=O)[C@H](Cc2c[nH]c3ccccc23)NC(=O)[C@H](CC(=O)O)NC(=O)[C@H](CC(N)=O)NC(=O)[C@H](Cc2ccccc2)NC(=O)[C@H](Cc2c[nH]c3ccccc23)NC(=O)[C@@H]2CCCN2C(=O)[C@@H](Cc2ccc(O)cc2)NC1=O`, the MIC is above 64 µg/mL against Pseudomonas aeruginosa; 32 µg/mL (≈ 24 µM) in series [1]; 64 µg/mL (≈ 47.9 µM) in the series on Staphylococcus aureus; above 64 µg/mL against Escherichia coli; 32 µg/mL (≈ 24 µM) against Bacillus cereus; above 64 µg/mL with Enterococcus faecalis. In addition, the solubility entry in series [2] is “Insoluble”. Moreover, in series [3], the Activity result was “Toxic”.
For `CC(C)C[C@@H]1NC(=O)[C@H](CCCN)NC(=O)[C@H](C(C)C)NC(=O)[C@H](Cc2c[nH]c3ccccc23)NC(=O)[C@@H](CC(=O)O)NC(=O)[C@H](CC(N)=O)NC(=O)[C@H](Cc2ccccc2)NC(=O)[C@H](Cc2c[nH]c3ccccc23)NC(=O)[C@@H]2CCCN2C(=O)[C@@H](Cc2ccc(O)cc2)NC1=O`, the MIC (with Pseudomonas aeruginosa; in series [1]; with Staphylococcus aureus; in the series on Escherichia coli; against Bacillus cereus; in the series with Enterococcus faecalis) was above 64 µg/mL each time.
Regarding `CC(C)C[C@@H]1NC(=O)[C@H](CCCN)NC(=O)[C@H](C(C)C)NC(=O)[C@@H]2O[C@H](CNC(=O)[C@H](CC(N)=O)NC(=O)[C@@H](Cc3ccccc3)NC(=O)[C@H](Cc3c[nH]c4ccccc34)NC(=O)[C@@H]3CCCN3C(=O)[C@@H](Cc3ccc(O)cc3)NC1=O)[C@@H](OCc1ccccc1)[C@@H]2O`, the MIC (with Pseudomonas aeruginosa; in series [1]; in the series with Staphylococcus aureus; with Escherichia coli; against Bacillus cereus; against Enterococcus faecalis) was above 64 µg/mL in each case. For the same molecule, the solubility entry in series [2] was “Insoluble”. In addition, the Activity result in series [3] is listed as “Non-toxic”.
In the case of `CC(C)C[C@@H]1NC(=O)[C@H](CCCN)NC(=O)[C@H](C(C)C)NC(=O)[C@H](Cc2c[nH]c3ccccc23)NC(=O)[C@H](CC(=O)O)NC(=O)[C@H](CC(N)=O)NC(=O)[C@@H](Cc2ccccc2)NC(=O)[C@H](Cc2c[nH]c3ccccc23)NC(=O)[C@@H]2CCCN2C(=O)[C@@H](Cc2ccc(O)cc2)NC1=O` [LOLOATIN C], the MIC with Pseudomonas aeruginosa is above 64 µg/mL; in series [1], 8 µg/mL (≈ 5.99 µM); with Staphylococcus aureus, 8 µg/mL (≈ 5.99 µM); against Escherichia coli, above 64 µg/mL; against Bacillus cereus, 8 µg/mL (≈ 5.99 µM); in the series on Enterococcus faecalis, 8 µg/mL (≈ 5.99 µM). Further, the Activity entry in series [3] was “Toxic”.
